Results as given in ChEMBL document CHEMBL1151475, “Thiopurine drugs azathioprine and 6-mercaptopurine inhibit Mycobacterium paratuberculosis growth in vitro” (2008).

Key:
[1] = tested on: Mycobacterium avium subsp. paratuberculosis; assay: Antituberculosis activity against Mycobacterium paratuberculosis JTC303 isolated from bovine assessed as minimum drug level required for inhibition by MGIT 960 susceptibility test; type: functional
Method in brief: (§1)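 10^5 to 10^6 CFU from single-cell suspensions inoculated in duplicate into MGIT ParaTB medium with supplement and egg yolk. Drugs were at final 0.5–64.0 μg/ml, with 128.0 μg/ml added for some strains. Tubes were incubated at 37°C in MGIT 960. Inhibition is the lowest concentration giving a time to detection longer than a drug-free 1:100 inoculum control. Killing is no positive signal through 56 days.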

[2] = tested on: Mycobacterium avium subsp. paratuberculosis; assay: Antituberculosis activity against Mycobacterium paratuberculosis JTC303 isolated from bovine assessed as minimum drug level required for killing after 56 days by MGIT 960 susceptibility test; type: functional; method in brief: as §1
[3] = tested on: Mycobacterium avium subsp. paratuberculosis; assay: Antituberculosis activity against Mycobacterium paratuberculosis UCF-4 isolated from Crohn's disease patient assessed as minimum drug level required for inhibition by MGIT 960 susceptibility test; type: functional; method in brief: as §1
[4] = tested on: Mycobacterium avium subsp. paratuberculosis; assay: Antituberculosis activity against Mycobacterium paratuberculosis UCF-4 isolated from Crohn's disease patient assessed as minimum drug level required for killing after 56 days by MGIT 960 susceptibility test; type: functional; method in brief: as §1
[5] = tested on: Mycobacterium avium subsp. paratuberculosis; assay: Antituberculosis activity against Mycobacterium paratuberculosis UCF-5 isolated from Crohn's disease patient assessed as minimum drug level required for inhibition by MGIT 960 susceptibility test; type: functional; method in brief: as §1
[6] = tested on: Mycobacterium avium subsp. paratuberculosis; assay: Antituberculosis activity against Mycobacterium paratuberculosis UCF-5 isolated from Crohn's disease patient assessed as minimum drug level required for killing after 56 days by MGIT 960 susceptibility test; type: functional; method in brief: as §1
[7] = tested on: Mycobacterium avium subsp. paratuberculosis; assay: Antituberculosis activity against Mycobacterium paratuberculosis UCF-7 isolated from Crohn's disease patient assessed as minimum drug level required for inhibition by MGIT 960 susceptibility test; type: functional; method in brief: as §1
[8] = tested on: Mycobacterium avium subsp. paratuberculosis; assay: Antituberculosis activity against Mycobacterium paratuberculosis UCF-7 isolated from Crohn's disease patient assessed as minimum drug level required for killing after 56 days by MGIT 960 susceptibility test; type: functional; method in brief: as §1
[9] = tested on: Mycobacterium avium subsp. paratuberculosis; assay: Antituberculosis activity against Mycobacterium paratuberculosis B213 isolated from bovine assessed as minimum drug level required for inhibition by MGIT 960 susceptibility test; type: functional; method in brief: as §1
[10] = tested on: Mycobacterium avium subsp. paratuberculosis; assay: Antituberculosis activity against Mycobacterium paratuberculosis B213 isolated from bovine assessed as minimum drug level required for killing after 56 days by MGIT 960 susceptibility test; type: functional; method in brief: as §1
[11] = tested on: Mycobacterium avium subsp. paratuberculosis; assay: Antituberculosis activity against Mycobacterium paratuberculosis B236 isolated from bovine assessed as minimum drug level required for inhibition by MGIT 960 susceptibility test; type: functional; method in brief: as §1
[12] = tested on: Mycobacterium avium subsp. paratuberculosis; assay: Antituberculosis activity against Mycobacterium paratuberculosis B236 isolated from bovine assessed as minimum drug level required for killing after 56 days by MGIT 960 susceptibility test; type: functional; method in brief: as §1
[13] = tested on: Mycobacterium avium subsp. paratuberculosis; assay: Antituberculosis activity against Mycobacterium paratuberculosis B238 isolated from bovine assessed as minimum drug level required for inhibition by MGIT 960 susceptibility test; type: functional; method in brief: as §1
[14] = tested on: Mycobacterium avium subsp. paratuberculosis; assay: Antituberculosis activity against Mycobacterium paratuberculosis B238 isolated from bovine assessed as minimum drug level required for killing after 56 days by MGIT 960 susceptibility test; type: functional; method in brief: as §1
Mycobacterium avium [15] = assay: Antituberculosis activity against Mycobacterium avium ATCC 35712 isolated from chicken assessed as minimum drug level required for inhibition by MGIT 960 susceptibility test; type: functional; method in brief: as §1
[16] = tested on: Mycobacterium avium subsp. paratuberculosis; assay: Antituberculosis activity against Mycobacterium paratuberculosis UCF-8 isolated from Crohn's disease patient assessed as minimum drug level required for inhibition by MGIT 960 susceptibility test; type: functional; method in brief: as §1
[17] = tested on: Mycobacterium avium subsp. paratuberculosis; assay: Antituberculosis activity against Mycobacterium paratuberculosis B244 isolated from bovine assessed as minimum drug level required for inhibition by MGIT 960 susceptibility test; type: functional; method in brief: as §1
[18] = tested on: Mycobacterium avium subsp. paratuberculosis; assay: Antituberculosis activity against Mycobacterium paratuberculosis B244 isolated from bovine assessed as minimum drug level required for killing after 56 days by MGIT 960 susceptibility test; type: functional; method in brief: as §1
[19] = tested on: Mycobacterium avium subsp. paratuberculosis; assay: Antituberculosis activity against Mycobacterium paratuberculosis ATCC 19698 isolated from bovine assessed as lowest drug level required for killing by MGIT 960 susceptibility test; type: functional
Method in brief: (§2)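 M. paratuberculosis ATCC 19698 at 10^6 CFU per MGIT ParaTB tube in duplicate, drugs at final 1.0–64.0 μg/ml, 37°C in MGIT 960. Inhibition is the lowest concentration whose time to detection exceeds the 1:100 diluted-inoculum solvent control. No detectable growth means the tube never signals positive through 56 days.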

Mycobacterium avium [20] = assay: Antituberculosis activity against Mycobacterium avium ATCC 25291 isolated from chicken assessed as minimum drug level required for inhibition by MGIT 960 susceptibility test; type: functional; method in brief: as §1
Mycobacterium avium [21] = assay: Antituberculosis activity against Mycobacterium avium ATCC 25291 isolated from chicken assessed as minimum drug level required for killing within 15 days by MGIT 960 susceptibility test; type: functional
Mycobacterium avium [22] = assay: Antituberculosis activity against Mycobacterium avium 104 isolated from AIDS patient assessed as minimum drug level required for inhibition by MGIT 960 susceptibility test; type: functional; method in brief: as §1
Mycobacterium avium [23] = assay: Antituberculosis activity against Mycobacterium avium 104 isolated from AIDS patient assessed as minimum drug level required for killing within 15 days by MGIT 960 susceptibility test; type: functional
Mycobacterium avium [24] = assay: Antituberculosis activity against Mycobacterium avium JTC48627 isolated from bison fecal sample assessed as minimum drug level required for inhibition by MGIT 960 susceptibility test; type: functional, Feces; method in brief: as §1
Mycobacterium avium [25] = assay: Antituberculosis activity against Mycobacterium avium JTC48627 isolated from bison fecal sample assessed as minimum drug level required for killing within 15 days by MGIT 960 susceptibility test; type: functional, Feces
Mycobacterium avium [26] = assay: Antituberculosis activity against Mycobacterium avium JTC981 isolated from bongo fecal sample assessed as minimum drug level required for inhibition by MGIT 960 susceptibility test; type: functional, Feces; method in brief: as §1
Mycobacterium avium [27] = assay: Antituberculosis activity against Mycobacterium avium JTC981 isolated from bongo fecal sample assessed as minimum drug level required for killing within 15 days by MGIT 960 susceptibility test; type: functional, Feces
Mycobacterium avium [28] = assay: Antituberculosis activity against Mycobacterium avium EPA3 isolated from water assessed as minimum drug level required for killing within 15 days by MGIT 960 susceptibility test; type: functional
Mycobacterium avium [29] = assay: Antituberculosis activity against Mycobacterium avium WSLH1544 isolated from water assessed as minimum drug level required for killing within 15 days by MGIT 960 susceptibility test; type: functional
Mycolicibacterium phlei [30] = assay: Antituberculosis activity against Mycobacterium phlei ATCC 11758 assessed as minimum drug level required for inhibition by MGIT 960 susceptibility test; type: functional
Method in brief: (§3)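 MGIT ParaTB tubes were supplemented with egg yolk and inoculated in duplicate with 10^5 to 10^6 CFU from single-cell suspensions. Thiopurines were dissolved in 0.05 M NaOH in 10 mM PBS and tested at final 0.5 to 64.0 μg/ml, with 128.0 μg/ml added for some strains. Tubes ran at 37°C in the MGIT 960. The value is the lowest concentration giving a time-to-detection longer than a drug-free 1:100 inoculum control.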

Mycolicibacterium phlei [31] = assay: Antituberculosis activity against Mycobacterium phlei ATCC 11758 assessed as minimum drug level required for killing after 56 days by MGIT 960 susceptibility test; type: functional
Method in brief: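 Duplicate MGIT ParaTB tubes with egg yolk and supplement received 10^5 to 10^6 CFU and thiopurine (in 0.05 M NaOH/10 mM PBS) at final 0.5 to 64.0 μg/ml, plus 128.0 μg/ml for some strains. Tubes were incubated at 37°C in the MGIT 960. The value is the minimum concentration whose tubes never signalled positive by 56 days.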

[32] = tested on: Mycolicibacterium smegmatis; assay: Antituberculosis activity against Mycobacterium smegmatis ATCC 14468 assessed as minimum drug level required for inhibition by MGIT 960 susceptibility test; type: functional; method in brief: as §3
[33] = tested on: Mycolicibacterium smegmatis; assay: Antituberculosis activity against Mycobacterium smegmatis ATCC 14468 assessed as minimum drug level required for killing after 56 days by MGIT 960 susceptibility test; type: functional; method in brief: as §1
Escherichia coli [34] = assay: Antituberculosis activity against Escherichia coli ATCC 25922 clinical isolate assessed as minimum drug level required for inhibition by MGIT 960 susceptibility test; type: functional
Escherichia coli [35] = assay: Antituberculosis activity against Escherichia coli ATCC 25922 clinical isolate assessed as minimum drug level required for killing after 56 days by MGIT 960 susceptibility test; type: functional
Enterococcus faecalis [36] = assay: Antituberculosis activity against Enterococcus faecalis ATCC 29212 isolated from human urine assessed as minimum drug level required for inhibition by MGIT 960 susceptibility test; type: functional
Enterococcus faecalis [37] = assay: Antituberculosis activity against Enterococcus faecalis ATCC 29212 isolated from human urine assessed as minimum drug level required for killing after 56 days by MGIT 960 susceptibility test; type: functional
[38] = tested on: Mycobacterium avium subsp. paratuberculosis; assay: Antituberculosis activity against Mycobacterium paratuberculosis ATCC 19698 isolated from bovine assessed as lowest drug level producing inhibition at 10^6 CFU of inoculum by MGIT 960 susceptibility test; type: functional; method in brief: as §2
[39] = tested on: Mycobacterium avium subsp. paratuberculosis; assay: Antituberculosis activity against Mycobacterium paratuberculosis ATCC 19698 isolated from bovine assessed as lowest drug level producing inhibition at 10^6 CFU of inoculum by agar counting method; type: functional
Method in brief: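 ATCC 19698 at 10^6 CFU was exposed to drug (1.0–64.0 μg/ml) in MGIT ParaTB medium at 37°C. Aliquots taken at 3 and 5 days were centrifuged, resuspended in PBS and declumped with glass beads. Serial dilutions were plated in quadruplicate on 7H10/OADC/mycobactin J and counted after 8 weeks. Inhibition is the lowest concentration giving a 2 log10 (99%) CFU reduction.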

[40] = tested on: Mycobacterium avium subsp. paratuberculosis; assay: Antituberculosis activity against Mycobacterium paratuberculosis ATCC 19698 isolated from bovine assessed as minimum drug level resulting in no detectable growth at 10^6 CFU of inoculum after 56 days by MGIT 960 susceptibility test; type: functional; method in brief: as §2
Mycobacterium avium [41] = assay: Antituberculosis activity against Mycobacterium avium ATCC 35712 isolated from chicken assessed as minimum drug level required for killing after 56 days by MGIT 960 susceptibility test; type: functional; method in brief: as §1

Measured: Activity

Cn1cnc([N+](=O)[O-])c1Sc1ncnc2[nH]cnc12 [AZATHIOPRINE]
1 µg/mL: [7]
16 µg/mL: [8] | [13] | [19]
4 µg/mL: [3]
2 µg/mL: [1] | [5] | [16] | Mycolicibacterium phlei [30]
8 µg/mL: [9] | [11] | [17]
>128 µg/mL: [32] | [33] | Escherichia coli [34] | Escherichia coli [35] | Enterococcus faecalis [36] | Enterococcus faecalis [37]
64 µg/mL: Mycobacterium avium [24]
32 µg/mL: Mycolicibacterium phlei [31]
>32 µg/mL: [2] | [4] | [6] | [10] | [12] | [14] | [18]
not listed: [38] | [39] | [40] | Mycobacterium avium [41]
>64 µg/mL: all other assays above

CO[C@H]1/C=C/O[C@@]2(C)Oc3c(C)c(O)c4c(O)c(c(/C=N/N5CCN(C)CC5)c(O)c4c3C2=O)NC(=O)/C(C)=C\C=C\[C@H](C)[C@H](O)[C@@H](C)[C@@H](O)[C@@H](C)[C@H](OC(C)=O)[C@@H]1C [RIFAMPIN]
2 µg/mL: [38] | [39]
>64 µg/mL: [40]

CCn1cc(C(=O)O)c(=O)c2ccc(C)nc21 [NALIDIXIC ACID]
>64 µg/mL: [38] | [39] | [40]

O=C(O)c1cc(/N=N/c2ccc(S(=O)(=O)Nc3ccccn3)cc2)ccc1O [SULFASALAZINE]
>64 µg/mL: [38] | [39] | [40]

Nc1ccc(O)c(C(=O)O)c1 [MESALAMINE]
>64 µg/mL: [38] | [39] | [40]

Nc1ccc(S(=O)(=O)Nc2ccccn2)cc1 [SULFAPYRIDINE]
>64 µg/mL: [38] | [39] | [40]

CC[C@H]1OC(=O)[C@H](C)[C@@H](O[C@H]2C[C@@](C)(OC)[C@@H](O)[C@H](C)O2)[C@H](C)[C@@H](O[C@@H]2O[C@H](C)C[C@H](N(C)C)[C@H]2O)[C@](C)(O)C[C@@H](C)CN(C)[C@H](C)[C@@H](O)[C@]1(C)O [AZITHROMYCIN]
16 µg/mL: [40] | Mycobacterium avium [41]
>0.5 µg/mL: [13]
0.5 µg/mL: [5] | [7] | [11]
4 µg/mL: [38] | [39] | [2] | [12]
2 µg/mL: [4] | [6] | [10]
1 µg/mL: [1] | [3] | [8] | [9] | [14] | Mycobacterium avium [15]
